Measured values from different studies.

O=C(/C=C(O)/C=C/c1ccncc1)/C=C/c1c[nH]c2ccccc12 — IC50 (CHO-K1; cell growth or viability, SRB; 72 h): 66.3 µM
C/C(=N\O)c1ccc(-c2ccc(O)c(Cl)c2)c(Cl)c1O — viability (NCI-H1299; cell growth or viability, MTT; 30 µM, 48 h): 80%
CS(=O)(=O)CCNCc1ccc(-c2ccc3ncnc(Nc4ccc(OCc5cccc(F)c5)c(Cl)c4)c3c2)o1 — EC50 (NCI-H1299; cell growth or viability, MTT; 72 h): 41 µM
Cc1cc(Nc2ccc(C(=O)N/N=C/c3cc4ccccc4[nH]3)cc2)c2cccc(O)c2n1 — inhibition (SMMC-7721; cell growth or viability, MTT; 20 µM): 54.3%
Cc1cc(Nc2ncc(Cl)c(Nc3ccccc3S(=O)(=O)C(C)C)n2)c(OC(C)C)cc1C1CCNCC1 — inhibition (NCI-H3122; cell growth or viability, MTT; 0.0032 µg/mL, 72 h): 10.3%
Cc1ccc2nc(-c3c4ccccc4cc4ccccc34)[nH]c2c1 — IC50 (human Rhabdomyosarcoma cell; cell growth or viability, MTT; 48 h): 27 µM
COc1cc(/C=C/C(=O)/C=C(O)/C=C/c2cccc3cnccc23)ccc1O — IC50 (CHO-K1; cell growth or viability, MTT; 72 h): 7.6 µM
Cc1cc(Nc2ccc(C(=O)N/N=C/C3CCCCC3)cc2)c2cccc(O)c2n1 — inhibition (SMMC-7721; cell growth or viability, MTT; 20 µM): 26.3%
COc1ccc(-c2nc3ccc(C)cc3[nH]2)cc1OC — IC50 (human Rhabdomyosarcoma cell; cell growth or viability, MTT; 48 h): > 100 µM
Cc1cc(Nc2ccc(C(=O)N/N=C/c3ccccc3)cc2)c2cccc(O)c2n1 — inhibition (SMMC-7721; cell growth or viability, MTT; 20 µM): 28.5%
COc1ccc(-c2ccc(/C(C)=N/O)c(O)c2Cl)cc1 — viability (NCI-H1299; cell growth or viability, MTT; 30 µM, 48 h): 73%
COc1cc(/C=C/c2cc(/C=C/c3cccnc3)[nH]n2)ccc1O — IC50 (CHO-K1; cell growth or viability, MTT; 72 h): 13.2 µM
CC(=O)c1cccc(N=Nc2c(C(=O)O)cc(O)c(O)c2O)c1 — inhibition (RAW264.7; TNF-α release, inhibitor, ELISA; 10 µM, LPS-stimulated): 48%
O=C(/C=C(O)/C=C/c1ccc[nH]1)/C=C/c1c[nH]c2ccccc12 — IC50 (CHO-K1; cell growth or viability, MTT; 72 h): 11 µM
O=C1CCC(N2Cc3cc(CNC(=O)C(F)(F)c4ccc(Cl)cc4)ccc3C2=O)C(=O)N1 (stereo not drawn) — EC50 (MHHCALL4; cell growth or viability, ATP luminescence): 0.00413 µM
Fc1cccc(Cl)c1-c1nc2ccccc2[nH]1 — IC50 (human Rhabdomyosarcoma cell; cell growth or viability, MTT; 48 h): > 100 µM
CC(C)C[C@H](NC(=O)[C@H](Cc1ccccc1)NC(=O)c1cnccn1)B(O)O — IC50 (COR-L279; cell growth or viability, ATP luminescence): 0.0076 µM
CC(=O)Oc1ccc(/C=N/NC(=O)c2ccc(Nc3cc(C)nc4c(O)cccc34)cc2)cc1 — inhibition (SMMC-7721; cell growth or viability, MTT; 20 µM): 14.1%
COC(=O)c1ccc2c(c1)NC(=O)/C2=C(\Nc1ccc(N(C)C(=O)CN2CCN(C)CC2)cc1)c1ccccc1 — inhibition (L929; cell growth or viability, MTT; 10 µM, 24 h): < 50%
Cc1cc(=O)n(C)c2cc(N3C(=O)CC[C@H](NS(=O)(=O)CC(C)C)[C@H]3c3ccc(Cl)cc3)ccc12 — EC50 (HL-60; cell growth or viability; 7 days): 5.03 µM
Cc1cc(Nc2ccc(C(=O)N/N=C/c3ccc[nH]3)cc2)c2cccc(O)c2n1 — inhibition (SMMC-7721; cell growth or viability, MTT; 20 µM): 16.1%
N#CSCCOc1ccccc1Oc1ccccc1 — CC50 (Vero; cell growth or viability; 72 h): > 20 µM
c1cncc(-c2nc3ccccc3[nH]2)c1 — IC50 (human Rhabdomyosarcoma cell; cell growth or viability, MTT; 48 h): 87.7 µM
N#C[Se]CCOc1ccccc1Oc1ccccc1 — CC50 (Vero; cell growth or viability; 72 h): > 20 µM
COc1ccc(-c2ccc(/C(C)=N/O)c(O)c2Cl)cc1Cl — viability (NCI-H1299; cell growth or viability, MTT; 30 µM, 48 h): 65%
Cc1ccc(/C=N/NC(=O)c2ccc(Nc3cc(C)nc4c(O)cccc34)cc2)cc1 — inhibition (SMMC-7721; cell growth or viability, MTT; 20 µM): 50.8%
O=C(Cn1ccnc1[N+](=O)[O-])NCc1ccccc1 — CC50 (Vero; cell growth or viability; 72 h): > 10 µM
Clc1ccc(Cn2c(-c3ccc(Cl)cc3)nc3ccccc32)cc1 — IC50 (human Rhabdomyosarcoma cell; cell growth or viability, MTT): 9.67 µM
C/C(=N\O)c1ccc(-c2cccc(O)c2)c(Cl)c1O — viability (NCI-H1299; cell growth or viability, MTT; 30 µM, 48 h): 22%
Clc1ccc(-c2nc3ccccc3[nH]2)cc1 — IC50 (human Rhabdomyosarcoma cell; cell growth or viability, MTT; 48 h): > 100 µM
COc1cc(/C=C/C(=O)/C=C(O)/C=C/c2ccc[nH]2)ccc1O — IC50 (CHO-K1; cell growth or viability, MTT; 72 h): 24.1 µM
COc1cc(Nc2nccc(-c3cnn4nc(OC)ccc34)n2)cc(C(F)(F)F)c1 — IC50 (OV56; cell growth or viability, ATP luminescence): 1.4 µM
C=CC(=O)N1CCN(c2nc(=O)n(-c3c(C)ccnc3C(C)C)c3nc(-c4c(O)cccc4F)c(F)cc23)[C@@H](C)C1 — GI50 (NCI-H1437; cell growth or viability, ATP luminescence; 5 days): > 10 µM
Cc1cc(Nc2ccc(C(=O)N/N=C/c3ccnc(Cl)c3)cc2)c2cccc(O)c2n1 — inhibition (SMMC-7721; cell growth or viability, MTT; 20 µM): 19.8%
Clc1ccccc1-c1nc2ccccc2[nH]1 — IC50 (human Rhabdomyosarcoma cell; cell growth or viability, MTT; 48 h): 42.4 µM
C[C@@H](Oc1cc(-c2cnn(C3CCNCC3)c2)cnc1N)c1c(Cl)ccc(F)c1Cl — inhibition (NCI-H3122; cell growth or viability, MTT; 0.008 µg/mL, 72 h): 18.1%
Cc1cc2c(cc1N1C(=O)c3cccc4c(CCCO)ccc(c34)C1=O)n(C)c(=O)n2C (racemic) — GI50 (CHL-1; cell growth or viability, resazurin): 7.4 µM
C=C(F)C(=O)N1CCN(c2nc(OC[C@@H]3CCCN3C)nc3c2CCN(c2cccc4cccc(Cl)c24)C3)C[C@@H]1CC#N — GI50 (NCI-H1437; cell growth or viability, ATP luminescence; 5 days): 2.22 µM
CC(=O)c1c(C)c2cnc(Nc3ccc(N4CCNCC4)cn3)nc2n(C2CCCC2)c1=O — GI50 (HCC70; cell growth or viability, resazurin): > 5 µM
CCC[C@@H]1CNC(=O)C(=O)N1C[C@@H]1CCCN1C[C@H](Cc1ccc(O)cc1)N1C[C@@H](Cc2ccc(O)cc2)N(CC(CC)c2ccccc2)C(=O)C1=O (stereo partly drawn) — inhibition (CHO-K1; cell growth or viability, ATP luminescence; 100 µM): 0%
C/C(=N\O)c1ccc(-c2cccc(OC(F)(F)F)c2)c(Cl)c1O — viability (NCI-H1299; cell growth or viability, MTT; 30 µM, 48 h): 83%
Oc1ccc(Br)cc1-c1nc2ccccc2[nH]1 — IC50 (human Rhabdomyosarcoma cell; cell growth or viability, MTT; 48 h): 7.25 µM
